Laboratory results published in ChEMBL document CHEMBL4725282, “Discovery of a Conformationally Constrained Oxazolidinone with Improved Safety and Efficacy Profiles for the Treatment of Multidrug-Resistant Tuberculosis” (J Med Chem, 2020).

Legend:
[1] = Toxicity in male Sprague-Dawley rat assessed as change in lymphocyte level at 150 mg/kg/day, po administered for 4 weeks followed by 2 week recovery period (Rvb =77.4 +/- 3.7 %); type: organism-based; settings: in vivo, 672 h
[2] = Toxicity in male Sprague-Dawley rat assessed as change in reticulocyte level at 450 mg/kg/day, po administered for 4 weeks followed by 2 week recovery period (Rvb =2.48 +/- 0.34 %); type: organism-based; settings: in vivo, 672 h
[3] = Toxicity in male Sprague-Dawley rat assessed as change in red blood cell count at 50 mg/kg/day, po administered for 4 weeks followed by 2 week recovery period (Rvb =7.86 +/- 0.32 10^12/L); type: organism-based; settings: in vivo, 672 h
[4] = Toxicity in male Sprague-Dawley rat assessed as change in platelet count at 50 mg/kg/day, po administered for 4 weeks followed by 2 week recovery period (Rvb =1077 +/- 117 10^9/L); type: organism-based; settings: in vivo, 672 h
[5] = Toxicity in male Sprague-Dawley rat assessed as histopathological changes at 50 to 450 mg/kg/day, po administered for 4 weeks measured post last dose; type: organism-based; settings: in vivo, 672 h, dose 50-450 mg/kg/day
[6] = Toxicity in male Sprague-Dawley rat assessed as change in white blood cell count at 450 mg/kg/day, po administered for 4 weeks followed by 2 week recovery period (Rvb =6.12 +/- 1.10 10^9/L); type: organism-based; settings: in vivo, 672 h
Method in brief: (§1)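 SD rats aged 6-7 weeks, 24 per group (12 female, 12 male): vehicle, 50, 150 or 450 mg/kg/day given orally once daily for 4 weeks, then 2-week recovery. 8 per sex per group dissected after the last dose and 4 per sex after 14-day recovery. Hematology included WBC count, reported as mean ± SD (n = 12), compared with vehicle.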

[7] = Toxicity in female Sprague-Dawley rat assessed as change in lymphocyte level at 450 mg/kg/day, po administered for 4 weeks followed by 2 week recovery period (Rvb =76.9 +/- 4.6 %); type: organism-based; settings: in vivo, 672 h
Cytochrome P450 1A2 = molecular target: T1, Cytochrome P450 1A2 (Homo sapiens, UniProt P05177); assay: Inhibition of CYP1A2 in human liver microsomes after 20 mins by LC-MS/MS analysis; type: ADME
T1 sequence (P05177 whole entry): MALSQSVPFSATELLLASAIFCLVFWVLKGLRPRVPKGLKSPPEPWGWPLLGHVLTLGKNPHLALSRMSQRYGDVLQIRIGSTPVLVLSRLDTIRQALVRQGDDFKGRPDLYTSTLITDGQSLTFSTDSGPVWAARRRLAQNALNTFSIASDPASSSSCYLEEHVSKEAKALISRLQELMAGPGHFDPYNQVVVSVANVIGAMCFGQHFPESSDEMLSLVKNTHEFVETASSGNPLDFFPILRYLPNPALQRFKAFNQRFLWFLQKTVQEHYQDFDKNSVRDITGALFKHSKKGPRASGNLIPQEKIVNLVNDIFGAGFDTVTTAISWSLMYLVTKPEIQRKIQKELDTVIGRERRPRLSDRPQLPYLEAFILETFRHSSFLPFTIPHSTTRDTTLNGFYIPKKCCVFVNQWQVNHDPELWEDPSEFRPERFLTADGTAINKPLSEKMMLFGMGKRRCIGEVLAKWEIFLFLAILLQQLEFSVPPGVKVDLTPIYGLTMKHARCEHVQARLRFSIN
Method in brief: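 Human liver microsomes (0.2 mg/mL) in phosphate buffer, 20 min incubation with compound at 0.1-50 μM alongside isoform-specific substrates and a positive control. Substrate remaining monitored by LC-MS/MS at each concentration; IC50 derived.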

[8] = Toxicity in female Sprague-Dawley rat assessed as change in reticulocyte level at 450 mg/kg/day, po administered for 4 weeks followed by 2 week recovery period (Rvb =2.85 +/- 0.53 %); type: organism-based; settings: in vivo, 672 h
[9] = Toxicity in female Sprague-Dawley rat assessed as change in hematocrit level at 50 mg/kg/day, po administered for 4 weeks followed by 2 week recovery period (Rvb =41.1 +/- 1.4 %); type: organism-based; settings: in vivo, 672 h
[10] = Toxicity in female Sprague-Dawley rat assessed as change in red blood cell count at 450 mg/kg/day, po administered for 4 weeks followed by 2 week recovery period (Rvb =7.32 +/- 0.20 10^12/L); type: organism-based; settings: in vivo, 672 h
[11] = Half life in cynomolgus monkey hepatocytes at 2 uM by LC-MS/MS analysis; type: ADME, cell-based, Macaca fascicularis, Hepatocyte
Method in brief: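 Hepatocytes (male CD-1 mouse, male SD rat, male beagle dog, male cynomolgus monkey, pooled human), final 1 μM compound and 1 million cells/mL, made by mixing 2 μM compound with 2 million cells/mL. Incubated at 37 °C in a CO2 incubator; sampled at 0, 15, 30, 60, 90 and 120 min. Quenched with methanol/ACN containing 0.1% formic acid. Parent remaining measured by LC-MS/MS.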

[12] = Toxicity in female Sprague-Dawley rat assessed as change in neutrophil level at 450 mg/kg/day, po administered for 4 weeks followed by 2 week recovery period (Rvb =18.5 +/- 5.3 %); type: organism-based; settings: in vivo, 672 h
[13] = Toxicity in male Sprague-Dawley rat assessed as change in white blood cell count at 50 mg/kg/day, po administered for 4 weeks followed by 2 week recovery period (Rvb =6.12 +/- 1.10 10^9/L); type: organism-based; settings: in vivo, 672 h; method in brief: as §1
[14] = Genotoxicity in CHO-WBL cells assessed as chromosome aberration at 20 to 150 ug/ml measured after 20 hrs in presence of S9 fraction by Giemsa staining based; type: toxicity, subcellular, Cricetulus griseus; settings: chinese hamster, s9, 20 h, dose 20-150 µg/ml
Method in brief: (§2)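 CHO-WBL cells in McCoy's 5A with 10% FBS, seeded 20-24 h before treatment. Compound in DMSO, with or without serum-free S-9 mix. Treatment either 3 h, then HBSS wash and 17 h further culture, or 20 h; harvest at 20 h from treatment start. Colcemid 0.1 μg/mL for the final 2 h, hypotonic KCl, methanol:acetic acid fixation, Giemsa stain. 300 metaphases per concentration (150 per duplicate flask) scored.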

[15] = Toxicity in female Sprague-Dawley rat assessed as change in hemoglobin count at 50 mg/kg/day, po administered for 4 weeks followed by 2 week recovery period (Rvb =136 +/- 7 g/L); type: organism-based; settings: in vivo, 672 h
[16] = Toxicity in female Sprague-Dawley rat assessed as histopathological changes at 50 to 450 mg/kg/day, po administered for 4 weeks measured post last dose; type: organism-based; settings: in vivo, 672 h, dose 50-450 mg/kg/day
Method in brief: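 SD rats, 6-7 weeks old (96 in total), split into vehicle, 50, 150 and 450 mg/kg/day groups of 12 females and 12 males each, given oral doses once daily for 4 weeks, then 2 weeks of recovery. Mortality, body weight, food intake, eyes, urine and neuropsychic signs were observed. Organ and bone marrow histopathology was done on 8 rats per sex per group after the last dose and on the remaining 4 per sex after 14 days of recovery.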

[17] = Genotoxicity in CHO-WBL cells assessed as chromosome aberration at 90 to 397.1 ug/ml measured after 20 hrs in absence of S9 fraction by Giemsa staining based; type: toxicity, cell-based, Cricetulus griseus; settings: chinese hamster, dose 90-397.1 µg/ml; method in brief: as §2

Compound	Activity [1] [%]	Activity [2] [%]	Activity [3]	Activity [4]	Activity [5]	Activity [6]	Activity [7] [%]	IC50 (Cytochrome P450 1A2) [µM]	Activity [8] [%]	Activity [9] [%]	Activity [10]	half-life at 2 µM [11] [h]	Activity [12] [%]	Activity [13]	Activity [14]	Activity [15] [g/L]	Activity [16]	Activity [17]
CC(=O)NC[C@@H]1OC(=O)N2c3cc(F)c(N4CCSCC4)cc3OC[C@@H]12	77.3	2.99	7.29 10^12/L	955 10^9/L	Non-Toxic	5.06 10^9/L	83.7	> 50	2.93	38.7	6.53 10^12/L	5.25	11.8	6.22 10^9/L	Non-Toxic	126	Non-Toxic	–
CC(=O)NC[C@@H]1OC(=O)N2c3cc(F)c(N4CC[S+]([O-])CC4)cc3OC[C@@H]12	–	–	–	–	–	–	–	–	–	–	–	–	–	–	–	–	–	Non-Toxic
